Data reported in ChEMBL document CHEMBL4325926, “Potent Antimalarial 2-Pyrazolyl Quinolone bc 1 (Qi) Inhibitors with Improved Drug-like Properties” (ACS Med Chem Lett, 2018).
≈ marks a conversion by molar mass, not a printed value. Calls of active or inactive are those of the source. The calls are words filed in the database; no cut-off is given here.

Assays:
Plasmodium falciparum [1] = assay: Antimalarial activity against chloroquine-sensitive Plasmodium falciparum 3D7 measured after 48 hrs by SYBR green1 dye based fluorescence assay; format: functional, organism-based; conditions: 3D7, 48 h
Plasmodium falciparum [2] = assay: Antimalarial activity against chloroquine-resistant Plasmodium falciparum W2 measured after 48 hrs by SYBR green1 dye based fluorescence assay; format: functional, organism-based; conditions: W2, 48 h
[3] = Inhibition of recombinant Plasmodium falciparum NDH2 expressed in Escherichia coli using NADH as substrate
[4] = Aqueous solubility of the compound in pH 7.4 phosphate buffered saline; format: physicochemical
Outline: (§1)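 In vitro DMPK measurements performed by an external DMPK group. Aqueous solubility measured in pH 7.4 PBS buffer. Protein binding measured in human plasma.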

HepG2 = assay: Cytotoxicity against human HepG2 cells after 24 hrs by MTT assay; format: cell-based; conditions: HepG2, 24 h
[5] = Therapeutic index, ratio of IC50 for human HepG2 cells to IC50 for chloroquine-sensitive Plasmodium falciparum 3D7
[6] = Protein binding in human plasma; format: ADME, cell-free; conditions: read-out: PPB; outline: as §1
Plasmodium falciparum [7] = assay: Antimalarial activity against chloroquine-resistant Plasmodium falciparum TM90C2B harboring Y268S mutant measured after 48 hrs by SYBR green1 dye based fluorescence assay; format: functional, organism-based
Plasmodium falciparum [8] = assay: Antimalarial activity against Plasmodium falciparum TX13 expressing yeast dihydroorotate dehydrogenase at >1000 nM; format: functional, organism-based
[9] = Inhibition of Plasmodium falciparum cytochrome bc1 complex using cytochrome-c as substrate and decylubiquinol as donor by spectrophotometric method

O=c1cc(-c2cnn(CCN3CCOCC3)c2)[nH]c2ccccc12
IC50 (Plasmodium falciparum [1]): 690 nM

Cc1c(-c2cnn(Cc3ccc(OC(F)(F)F)cc3)c2)[nH]c2ccccc2c1=O
IC50 (Plasmodium falciparum [1]): 100 nM | IC50 (Plasmodium falciparum [2]): 33 nM | IC50 [3]: 837 nM | solubility [4]: 0.1 µM (≈ 0.0399 µg/mL) | IC50 (HepG2): 13000 nM | selectivity ratio [5]: 130

COc1ccc2c(=O)cc(-c3ccn(Cc4ccc(OC(F)(F)F)cc4)n3)[nH]c2c1
IC50 (Plasmodium falciparum [1]): 541 nM

O=c1c(Cl)c(-c2cnn(Cc3ccc(OC(F)(F)F)cc3)c2)[nH]c2ccccc12
IC50 (Plasmodium falciparum [1]): 166 nM | IC50 (Plasmodium falciparum [2]): 14 nM | solubility [4]: 0.01 µM (≈ 0.0042 µg/mL) | fraction unbound [6]: < 0.001 | IC50 (HepG2): 28400 nM | selectivity ratio [5]: 171

Cc1c(-c2cnn(Cc3ccc(OC(F)(F)F)cc3)c2)[nH]c2ccc(F)cc2c1=O
IC50 (Plasmodium falciparum [1]): 54 nM

C=C(C)[C@H]1Cc2c(ccc3c2O[C@@H]2COc4cc(OC)c(OC)cc4[C@@H]2C3=O)O1 [ROTENONE]
IC50 (HepG2): 1520 nM

CCc1c(-c2cnn(Cc3ccc(OC(F)(F)F)cc3)c2)[nH]c2ccccc2c1=O
IC50 (Plasmodium falciparum [1]): 88 nM | solubility [4]: 0.2 µM (≈ 0.0827 µg/mL) | IC50 (HepG2): 19300 nM | selectivity ratio [5]: 219

Cc1c(-c2ccc(-c3cnn(CCN4CCOCC4)c3)cc2)[nH]c2ccccc2c1=O
IC50 (Plasmodium falciparum [1]): > 1000 nM

O=c1cc(-c2cnn(Cc3ccc(OC(F)(F)F)cc3)c2)[nH]c2ccccc12
IC50 (Plasmodium falciparum [1]): 74 nM

Cc1c(-c2cnn(Cc3ccc(OC(F)(F)F)cc3)c2)[nH]c2cc(F)ccc2c1=O
IC50 (Plasmodium falciparum [1]): 80 nM

Cc1c(-c2ccc(-c3cnn(CCN4CCOCC4)c3)nc2)[nH]c2ccccc2c1=O
IC50 (Plasmodium falciparum [1]): > 1000 nM

CC/C(=C(\c1ccccc1)c1ccc(OCCN(C)C)cc1)c1ccccc1 [TAMOXIFEN]
IC50 (HepG2): 12000 nM

Cc1c(-c2cnn(Cc3ccc(OC(F)(F)F)cc3)c2)[nH]c2cc(Cl)ccc2c1=O
IC50 (Plasmodium falciparum [1]): 50 nM

Cc1c(-c2cnn(Cc3ccc(OC(F)(F)F)cc3)c2)[nH]c2cc(C(F)(F)F)ccc2c1=O
IC50 (Plasmodium falciparum [1]): 810 nM

CCOC(=O)c1c(-c2cnn(Cc3ccc(OC(F)(F)F)cc3)c2)[nH]c2ccccc2c1=O
IC50 (Plasmodium falciparum [1]): 89 nM

Cc1c(-c2cnn(Cc3ccc(OC(F)(F)F)cc3)c2)[nH]c2ccc(Cl)cc2c1=O
IC50 (Plasmodium falciparum [1]): 110 nM

O=c1cc(-c2cnn(Cc3ccc(F)cc3)c2)[nH]c2ccccc12
IC50 (Plasmodium falciparum [1]): 160 nM

O=c1cc(-c2cnn(Cc3ccc(C(F)(F)F)nc3)c2)[nH]c2ccccc12
IC50 (Plasmodium falciparum [1]): 580 nM

CC(C)c1c(-c2cnn(Cc3ccc(OC(F)(F)F)cc3)c2)[nH]c2ccccc2c1=O
IC50 (Plasmodium falciparum [1]): 299 nM

COc1ccc2c(=O)cc(-c3cnn(Cc4ccc(OC(F)(F)F)cc4)c3)[nH]c2c1
IC50 (Plasmodium falciparum [1]): 419 nM

Cc1c(-c2cnn(CCc3ccc(OC(F)(F)F)cc3)c2)[nH]c2ccccc2c1=O
IC50 (Plasmodium falciparum [1]): > 1000 nM

COc1ccc2c(=O)c(Cl)c(-c3ccn(Cc4ccc(OC(F)(F)F)cc4)n3)[nH]c2c1
IC50 (Plasmodium falciparum [1]): 376 nM

Cc1c(-c2ccn(Cc3ccc(OC(F)(F)F)cc3)n2)[nH]c2ccccc2c1=O
IC50 (Plasmodium falciparum [1]): 270 nM | IC50 (Plasmodium falciparum [2]): 49 nM | IC50 (Plasmodium falciparum [7]): 300 nM | IC50 [3]: 68 nM | solubility [4]: 0.4 µM (≈ 0.16 µg/mL) | IC50 (HepG2): 21200 nM | selectivity ratio [5]: 79

COc1ccc2c(=O)c(Cl)c(-c3cnn(Cc4ccc(OC(F)(F)F)cc4)c3)[nH]c2c1
IC50 (Plasmodium falciparum [1]): 91 nM | IC50 (Plasmodium falciparum [2]): 11 nM | IC50 (Plasmodium falciparum [7]): 110 nM | Activity (Plasmodium falciparum [8]): inactive

Cc1c(-c2ccc(Cc3ccc(OC(F)(F)F)cc3)cc2)[nH]c2ccccc2c1=O
solubility [4]: 0.03 µM (≈ 0.0123 µg/mL)

O=C1C(O)=C([C@H]2CC[C@H](c3ccc(Cl)cc3)CC2)C(=O)c2ccccc21 [ATOVAQUONE]
IC50 (Plasmodium falciparum [2]): 0.3 nM | IC50 [3]: 10000 nM

COc1ccc2c(=O)c(C)c(-c3cnn(Cc4ccc(OC(F)(F)F)cc4)c3)[nH]c2c1
IC50 (Plasmodium falciparum [1]): 33 nM | IC50 (Plasmodium falciparum [2]): 15 nM | IC50 (Plasmodium falciparum [7]): 500 nM | IC50 [9]: 0.75 nM | IC50 [3]: 1000 nM | solubility [4]: 0.3 µM (≈ 0.129 µg/mL) | IC50 (HepG2): 11000 nM | selectivity ratio [5]: 333
